Most compounds without a hit are left out; they make up all but 10% or so of the library.
PMI act hi M6P = human PMI activators, high substrate, primary screen, biochemical, fluorescence intensity, near-saturating mannose 6-phosphate; coupled PMI enzyme assay, resazurin fluorescence, 20 min; active compounds read high; 1 = untreated enzyme, 0 = substrate-free blank; actives 0.34% (n = 190,000); Mannose-6-phosphate isomerase (Homo sapiens), P34949; AID 1216, 2008; activation factor at 20 µM;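 active means activation factor of 2 or more at 20 µM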
Target sequence (P34949 whole entry, looked up): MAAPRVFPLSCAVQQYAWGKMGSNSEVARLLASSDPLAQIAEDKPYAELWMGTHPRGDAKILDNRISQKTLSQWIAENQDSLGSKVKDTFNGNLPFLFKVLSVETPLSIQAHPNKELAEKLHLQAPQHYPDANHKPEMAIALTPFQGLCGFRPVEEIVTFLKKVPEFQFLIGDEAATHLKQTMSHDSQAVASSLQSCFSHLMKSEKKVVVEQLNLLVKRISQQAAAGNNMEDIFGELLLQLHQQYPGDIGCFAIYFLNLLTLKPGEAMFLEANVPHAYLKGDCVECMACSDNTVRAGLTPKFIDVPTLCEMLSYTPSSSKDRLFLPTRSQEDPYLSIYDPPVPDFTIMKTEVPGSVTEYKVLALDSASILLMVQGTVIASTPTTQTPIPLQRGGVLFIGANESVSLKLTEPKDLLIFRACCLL
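Test system: human PMI in coupled enzyme assay; Input: PMI at 15 ng/mL final; Medium: HEPES buffer, pH 7.4; Schedule: 20 min incubation at room temperature; Technique: resorufin fluorescence at Ex 544/Em 590 nm; Compound: 20 µM single dose; Probe or stimulus: Near-saturating mannose-6-phosphate, 1.0 mM.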
L major viab = Leishmania major promastigote growth inhibition, primary screen. inhibition, % at 10 µM. Leishmania major promastigotes, resazurin fluorescence viability. actives 9% (n = 200,000); in the data active means inhibition above about 50%;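 further: promastigotes grown with compound for 44 hours at 28 °C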
WT yeast gro inh = growth inhibition of WT strain, primary screen, mitochondrial fusion inhibitor project, WT and mutant strains, chemical genetic; actives 2.1% (n = 190,000); inhibition, % at 10 µM; mitochondrial fusion phenotypic screen; in the data active means inhibition above about 58%; tested in S. cerevisiae
Diaphorase act = compounds boosting diaphorase resazurin reduction – biochemical, uHTS, resorufin fluorescence, counter-screen for diaphorase-coupled primary assays, primary screen | activation factor at 20 µM | actives 0.005% (n = 190,000) | Diaphorase/resazurin coupled assay, 16 min; active compounds read high; 1 = vehicle wells, 0 = NADH-free wells;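 active means diaphorase activity raised at least twofold by the compound at 20 µM; inactive means activation factor below 2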
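Material: Clostridium kluyveri diaphorase, purified enzyme; Quantity: enzyme 0.07 U/mL final; Medium: HEPES pH 7.4 buffer with MgCl2 and Tween 20; Dosing: single compound dose of 20 µM, 1% DMSO final; Schedule: 16 min reaction at room temperature; Measured by: red resorufin fluorescence at 544/590 nm excitation/emission.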
PMI activator = activators of human PMI, primary screen, biochemical, fluorescence intensity, near-Km mannose 6-phosphate; purified human PMI, coupled resazurin fluorescence, 20 min; active compounds read high; 1 = vehicle control, 0 substrate-free wells; actives 0.005% (n = 190,000); Mannose-6-phosphate isomerase (Homo sapiens), P34949; activation factor at 20 µM;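 active means activation factor of 2 or more at 20 µM, relative to plate controls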
* hit, by the source's call.

SMILES	PMI act hi M6P	L major viab	WT yeast gro inh	Diaphorase act	PMI activator
COc1cccc(C(=O)NCC(=O)N/N=C/c2cn[nH]c2-c2ccccc2)c1	0.9	-9	11	0.9	1
COCCNC(=O)/C(C#N)=C/c1ccc(C)o1	1	-5	-7	0.9	1
Clc1ccc(Cn2nnc(-c3ccc(CN4CCOCC4)cc3)n2)cc1	1	96*	51	0.9	1
CCOc1ccc(-n2nnnc2-c2nc3ccccc3s2)cc1	1	-3	4	1	0.9
O=C(NCCCN1CCc2ccccc2C1)Nc1ccc(Br)cc1	1.1	95*	25	1	1
Cc1ccc(C(=O)Oc2ccc(Cl)c3cccnc23)cc1[N+](=O)[O-]	0.8	98*	25	0.7	0.8
O=C(CCl)NC(=O)NC12CC3CC(CC(C3)C1)C2	1.1	101*	-21	0.9	1.1
O=c1[nH][nH]c(C(F)(F)F)c1C=Nc1ccccc1	1	-3	19	0.9	1.1
COc1ccc2c3c(c(=O)oc2c1OCC(=O)O)CCCC3	1.1	61*	13	1	1.1
CCCc1cc(-c2n[nH]c(=S)n2CC(C)C)cs1	0.9	-5	62*	0.8	0.9
CCN1CCN(C(c2nnnn2Cc2ccc3c(c2)OCO3)C(C)C)CC1 (centres undefined)	1	4	-3	0.9	1
CCn1nc(C)c(CNC(=O)CCc2nnc(-c3ccc(C(C)=O)s3)o2)c1C	1	-6	-8	1	0.9
FC(F)Sc1ccc(NC(=S)NCC2CCCCC2)cc1	1	23	78*	0.9	1
O=C(CSc1nnc(CNc2ccc(F)cc2)o1)N1c2ccccc2Sc2ccccc21	0.9	65*	-4	0.8	0.9
CN(C)c1ccc(/C=C(/C(=O)c2ccc(Cl)cc2Cl)n2cncn2)cc1	1	51*	20	0.9	0.9
COc1ccc(OC)c(NC(=S)N2CCN(C/C=C/c3ccccc3)CC2)c1	1	29	18	1	1
Cc1ccc(N=Cc2c(C)[nH]n(-c3nc4ccccc4[nH]3)c2=O)cc1	1.1	-2	84*	0.9	1.1
O=C(NCCn1cc(SCc2ccc(F)cc2)c2ccccc21)c1c(F)cccc1F	1	1	18	0.9	1
COc1ccccc1N1CCN(C(=O)c2oc3cc(C)cc(C)c3c2C)CC1	0.8	7	76*	0.8	0.8
Cc1cccc(CC(Cc2nc3ccccc3[nH]2)c2nc3ccccc3[nH]2)c1 (centres undefined)	0.8	93*	13	0.9	0.8
CCCOc1ccc(C(C)(O)CN2CCOCC2)cc1 (centres undefined)	1	1	10	0.9	0.9
CCCCc1c(C)nc2ccc(C)cc2c1SCCC(=O)O	1.5	2	-18	1	1.5
COC(=O)CC1C(=O)NCCN1C(=S)Nc1ccccc1 (centres undefined)	1.1	-2	-3	0.9	1
COc1ccc(C(=O)OCC[N+]2(C)CCOCC2)cc1	1.1	-1	4	1	1
O=c1c2sccc2n(Cc2cccc(F)c2)c(=O)n1-c1ccc(F)cc1	1	-5	-4	0.8	0.9
SMILES	PMI act hi M6P	L major viab	WT yeast gro inh	Diaphorase act	PMI activator
CCn1c2ccc(OC)cc2c2nc3ccccc3nc21	1	9	-7	0.9	0.9
Cc1ccc(C2=NC3(CCCC3)N=C2SCC(=O)Nc2ccc3c(c2)OCCO3)cc1	0.8	73*	41	0.8	0.8
CCOc1cc(/C=N/O)cc(Br)c1OCC	0.9	6	21	0.9	0.9
CCN(CC)S(=O)(=O)c1cccc(NC(=O)COC(=O)C2COc3ccccc3O2)c1 (centres undefined)	1	-5	-15	0.8	0.9
O=C(NNC(=O)C12CC3CC(CC(C3)C1)C2)c1cnccn1	1	89*	-6	0.9	0.8
CCOC(=O)/C(=N\Nc1cc(Cl)ccc1Cl)N1CCN(CC)CC1	0.9	10	18	0.9	0.9

Source: PubChem (several laboratories)
